In the library only some 2.8% were active in any assay of this set; here they are far more common.
TNAP inh no acc = human TNAP enzyme inhibitors, primary screen, biochemical, luminescent, no phosphate acceptor, uHTS; Alkaline phosphatase, tissue-nonspecific isozyme (Homo sapiens), P05186; purified TNAP, CDP-star luminescence, 30 min; inhibition, % at 20 µM; 200,000 tested, 0.26% active; AID 1012, 2008;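 active = tissue-nonspecific alkaline phosphatase inhibition above about 50% at 20 µM in the single-dose screen, limit read from the data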;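 note: 0% = DMSO negative control and 100% = EDTA positive control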
Target sequence (P05186 whole entry, looked up): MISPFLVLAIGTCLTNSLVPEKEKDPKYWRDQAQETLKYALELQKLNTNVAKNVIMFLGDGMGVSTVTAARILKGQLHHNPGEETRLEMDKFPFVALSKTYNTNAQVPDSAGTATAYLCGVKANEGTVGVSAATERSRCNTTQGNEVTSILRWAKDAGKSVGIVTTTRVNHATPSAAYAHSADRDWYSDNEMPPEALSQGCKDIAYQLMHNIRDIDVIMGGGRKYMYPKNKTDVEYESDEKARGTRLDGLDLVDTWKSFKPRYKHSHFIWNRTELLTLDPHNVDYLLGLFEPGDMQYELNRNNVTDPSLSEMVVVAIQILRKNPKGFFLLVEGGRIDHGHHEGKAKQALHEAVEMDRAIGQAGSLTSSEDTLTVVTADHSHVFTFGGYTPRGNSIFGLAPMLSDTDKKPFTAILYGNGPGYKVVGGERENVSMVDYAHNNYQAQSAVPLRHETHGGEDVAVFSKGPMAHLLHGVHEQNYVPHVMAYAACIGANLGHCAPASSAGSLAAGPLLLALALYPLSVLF
Yeast lifespan up = compounds extending yeast replicative lifespan, primary screen, S. cerevisiae, OD615; S. cerevisiae growth with nicotinamide; deaD strain in restrictive glucose medium; 130,000 tested, 0.68% active; AID 775, 2007; inhibition of the nicotinamide effect, % at 10 µM;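 active = inhibition above a set limit, placed 3 SD over the median of all compounds, cut at about 26% in these data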;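 note: 0% = nicotinamide-treated wells and 100% = cells grown without nicotinamide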
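assay system = DeaD-strain S. cerevisiae | measured by = absorbance at 615 nm | probe or stimulus = nicotinamide 1.5 mM | buffer or medium = CSMM-D glucose medium, restrictive | times = 48 h at 30 °C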
BB579 growth dn = growth inhibitors of yeast BB579 in restrictive medium, primary screen, yeast lifespan-shortening project, S. cerevisiae | 140,000 tested, 0.51% active | OD615, 48 h | inhibition, % at 10 µM;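 active = inhibition above a set limit, 3 SD over the mean compound inhibition, cut at about 44% in these data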
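controls = amphotericin B 10 µg/mL, positive | assay system = DeaD yeast strain BB579 | schedule = 48 h compound exposure at 30 °C after 4 h preincubation | detection = OD615 turbidity measurement | medium = restrictive CSMM-D medium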
RAM network inh = inhibitors of the yeast RAM network, primary screen, dse1pr::URA3 reporter, 5-FOA selection; S. cerevisiae dse1pr::URA3 reporter, 5-FOA growth OD615, 2 d; analog-sensitive cbk1-as2 kinase mutant strain; inhibition, % at 50 µM; 190,000 tested, 1.8% active;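 active = inhibition above a set limit, 3 SD over mean compound inhibition, cut at about 8.4% in these data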;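 note: 0% = DMSO-only wells with no growth and 100% = 10 µM 1-NA-PP1 full growth; inhibition rescues growth on 5-FOA so higher OD means more RAM inhibition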
TNAP inh hiacc = human TNAP enzyme inhibitors, primary screen, biochemical, luminescent, high phosphate acceptor level, uHTS | Alkaline phosphatase, tissue-nonspecific isozyme (Homo sapiens), P05186 | purified TNAP, CDP-star luminescence, 1 M DEA | inhibition, % at 20 µM | 200,000 tested, 0.03% active | AID 1135, 2008;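 active = over 50% inhibition of tissue-nonspecific alkaline phosphatase at 20 µM in the single-dose screen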;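 note: plate controls were DMSO wells for no effect and EDTA-quenched wells as full inhibition for full effect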
TNAP act hi DEA = TNAP activators at high phosphate acceptor level, primary screen, biochemical, luminescence, uHTS; purified TNAP, CDP-star luminescence, 1 M DEA, 30 min; active compounds read high; 0 = EDTA background, 1 = DMSO-only activity; Alkaline phosphatase, tissue-nonspecific isozyme (Homo sapiens), P05186; activation factor at 20 µM; 200,000 tested, under 10 active; AID 1136, 2008;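 active = activation factor at least 2 at 20 µM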
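Assay system: human TNAP; Input: enzyme diluted 1/800 final; Reagent: CDP-star luminogenic substrate at 100 µM final; Timing: 30 min, room temperature; Signal: luminescence; Evaluation: TNAP activation factor scaled between EDTA and DMSO control wells.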
RAM 5-FOA = 5-FOA growth of efflux-deficient control yeast, dose response, counter-screen for RAM network inhibitor project, S. cerevisiae, OD615. shares compounds with RAM network inh. S. cerevisiae efflux-deficient reporter strain, 5-FOA growth OD615, 2 days. max inhibition, %. 1,200 tested, under 10 active; call rule not given here;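 note: plate controls were vehicle for no effect and reference inhibitor for full effect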
Numbers without * were called inactive; . = no result shown.

SMILES	TNAP inh no acc	Yeast lifespan up	BB579 growth dn	RAM network inh	TNAP inh hiacc	TNAP act hi DEA	RAM 5-FOA
OCCN1CCN(C(c2cccs2)c2ccc3cccnc3c2O)CC1 (stereo unspecified)	3.2	21.0	-56.7	1.9	-8.5	1.1	.
CCN(Cc1ccccc1)c1ccc(/C=C(\C#N)c2ccccn2)cc1	8.8	4.6	-47.2	17.0*	13.2	0.9	10.0
COc1ccc(C(=O)/C=C/C(=O)N(CC(=O)NCCC(C)C)Cc2cccs2)c(O)c1	-7.4	.	.	11.8*	-6.3	1.1	6.6
CCOc1ccc(/C=C/C(O)=C2/C(=O)N(C)C3(C)CC2c2ccccc2O3)cc1OC (stereo unspecified)	10.6	.	.	11.5*	-4.5	1	2.2
Cc1ccc2nc(NC(=O)C3=NN(c4ccccc4)C(=O)CC3)sc2c1	-5.1	-5.2	-50.1	1.9	0.7	1	.
COc1cccc(CNC(=O)CNC(=S)N(Cc2ccccc2)Cc2ccccc2F)c1	-24.5	.	.	12.3*	-10.1	1.1	2.0
COc1ccc2[nH]c(=O)c(C(c3nnnn3C3CCCC3)N3CCN(Cc4ccc5c(c4)OCO5)CC3)cc2c1 (stereo unspecified)	-2.0	-6.7	-20.6	-0.2	-2.2	1	.
O=C(N/N=C/c1ccccc1[N+](=O)[O-])C(=O)N1CCCC1	-2.1	.	.	0.5	0.8	1	.
COc1cc(OC)cc(-c2nnc(SCc3cccc(C(=O)O)c3)o2)c1	-9.4	-7.8	-16.7	14.0*	-3.5	1	2.5
CCCOc1ccc(/C=C/C(=O)Nc2ccc([N+](=O)[O-])cc2)cc1	-0.8	-3.4	-34.4	13.3*	-0.5	1	2.7
Cc1cc(Br)ccc1SCC(=O)OCC(=O)NC1CCCC1	-5.5	.	.	17.1*	-3.5	1	2.5
Cc1ccccc1NC(=S)NCCC(c1ccccc1)c1ccccc1	-28.0	-8.1	35.8	12.3*	-20.0	1.2	3.3
O=C(N/N=C/c1ccco1)c1cc(-c2ccc3ccccc3c2)n[nH]1	3.2	-11.2	-35.7	1.9	-2.6	1	.
CCCCNC(=O)C(C#N)c1nc2ccccc2nc1N1CCCC1 (stereo unspecified)	-3.5	-1.7	-89.4	0.9	1.5	1	.
COc1cc(/C=C(\C#N)c2ccccn2)ccc1OCc1ccc(Cl)cc1	-14.7	2.6	-18.4	11.7*	0.8	1	2.6
CNS(=O)(=O)c1cccc(C(=O)OCc2csc(-c3ccccc3)n2)c1	-10.2	4.1	-0.3	15.7*	-0.5	1	1.4
O=C(CCCOc1ccc(Cl)cc1Cl)N/N=C/c1ccccc1	-4.1	-2.6	-40.4	12.3*	-4.8	1	1.9
CS(=O)(=O)N(CC(O)CON=C1c2ccccc2-c2ccccc21)c1ccc(F)cc1 (stereo unspecified)	-5.4	-11.2	-74.5	2.8	-5.7	1.1	.
O=C(NCCc1ccccc1)c1oc2ccccc2c1COc1ccccc1	0.6	2.7	-34.3	18.7*	-3.2	1	3.7
Cc1ccc(C(=O)NC2c3ccccc3-c3ccccc32)cc1	-8.1	-3.9	-4.7	0.4	2.8	1	.
O=C(NC(=S)Nc1ccc(Oc2ccccc2)cc1)c1ccc(Cl)cc1	0.0	-4.4	-41.2	12.0*	1.1	1	2.2
O=C(CN(CCO)c1ccccc1)NC12CC3CC(CC(C3)C1)C2	-0.4	-7.4	-29.0	3.4	2.3	1	.
Cc1noc(NS(=O)(=O)c2ccc(N/C=C\C(=O)c3cccs3)cc2)c1C	2.2	.	.	12.0*	4.3	1	6.3
O=C(/C=C/c1ccc(F)cc1)NC(Cc1c[nH]c2ccccc12)C(=O)O (stereo unspecified)	-9.6	.	.	6.8	-1.3	1	.
COc1ccc(/C=C/C(=O)c2ccccc2O)cc1	-6.2	-3.4	-14.9	1.9	-1.4	1	.
SMILES	TNAP inh no acc	Yeast lifespan up	BB579 growth dn	RAM network inh	TNAP inh hiacc	TNAP act hi DEA	RAM 5-FOA
C=CCN(CC=C)S(=O)(=O)c1ccc(NC(=S)NC(=O)c2ccc(-c3ccccc3)cc2)cc1	0.2	-3.2	-26.5	17.1*	-1.3	1	4.2
CCOc1ccccc1NC(=O)COC(=O)Cc1ccc(-c2ccccc2)cc1	-85.7	1.9	-11.4	2.6	0.8	1	.
COc1cccc(-n2nnnc2SCC(=O)Nc2ccc(C(C)=O)cc2)c1	-4.4	.	-28.5	0.4	-0.9	1	.
C/C(=N/NC(=O)CNC(=O)/C=C/c1ccco1)c1ccc(Cl)cc1	-7.1	.	.	0.7	-4.7	1	.
O=C(CC12CC3CC(CC(C3)C1)C2)NC(=S)NCc1ccco1	-7.0	.	.	14.8*	0.9	1	2.9
Cc1nn(C(C)(C)C)c(OC(=O)c2ccco2)c1Sc1ccccc1	-14.3	46.8	-32.8	5.8	-4.0	1	.
COCCNc1nc(SCc2ccccc2)nc2sc3c(c12)CCC3	-7.3	-15.3	-37.4	14.2*	-0.4	1	2.7
CCN(C(=S)NCc1ccccc1)c1ccccc1	-13.7	.	.	1.0	-0.1	1	.
COc1ccc(CC(=O)Nc2nnc(C(C)C)s2)cc1OC	-3.2	.	.	-0.4	3.7	1	.
CC(C)CCNC(=O)c1cc(-c2ccco2)nc2ccccc12	-6.0	-4.5	-25.0	4.4	-3.6	1	.
Cc1ccccc1C(=O)NC(=S)Nc1ccc(Oc2ccc(Cl)cc2)cc1	-4.3	25.2	-64.2	13.1*	-0.1	1	3.3
CCN(CC)S(=O)(=O)c1cccc(-c2nnc(SC(C)C(=O)NCCC3=CCCCC3)o2)c1 (stereo unspecified)	.	-12.0	-25.8	14.0*	.	.	8.7
COc1ccc(Cl)cc1NC(=O)C(C)N(C)Cc1cccc(Cl)c1Cl (stereo unspecified)	-9.0	-2.2	-18.8	3.1	-4.7	1	.
CCCCN1C(=O)/C(=C/C=C2\SCCN2C)SC1=S	43.0	.	.	12.7*	52.0*	0.5	1.8
COCCNc1cc(C)nc2cc(-c3ccc(C)cc3)nn12	-40.1	.	.	1.2	-7.0	1.1	.

Bioassay records: PubChem, several laboratories
